LANA-nucl inh: LANA-nucleosome interaction inhibition; hit rate 0.3% among 51,000; FITC-LANA1-23 / chicken nucleosome fluorescence polarization; hits give low values; z-score (concentration not given with the values);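 active = both repeat wells score below -2 in polarization z-score versus plate sample wells, excluding overly bright wells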
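System – purified chicken nucleosomes with FITC-labelled LANA N-terminal peptide (1-23) · Amount – 240 nM purified chicken nucleosomes (480 nM peptide binding sites), final · Also added – 50 nM FITC-LANA1-23 probe · Medium – TEN-BT buffer, pH 7.5 · Incubation – compound with peptide–nucleosome mix 10–45 min at room temperature · Detection – fluorescence polarization, ex 480 nm, em 535 nm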
BasE inh: blocks the Acinetobacter baumannii siderophore enzyme BasE. purified BasE, fluorescence polarization binding displacement. hit rate 0.1% among 84,000. inhibition, % (concentration not given with the values); in the data active = inhibition above about 25%, passing the limit was not always enough;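 also: 0% = negative plate control signal and 100% = positive plate control signal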
* = called active by the depositor. Shown is part of a subset that was picked to be rich in hits.

What do the screens show for `CC1CCN(CC(=O)c2cccc(Br)c2)CC1`?
BasE inh: 1

Results for COc1ccc2c(c1)c(C(=O)O)c(C)n2C1CCCCC1 ?
BasE inh: 2

How did COc1ccc2c(c1OC)C(=O)OC2C1c2cc3c(cc2CCN1C)OCO3 (configuration not stated) do in these assays?
LANA-nucl inh: -0.68; BasE inh: -2

How did CCN1CCN(c2ccc(N)cc2)CC1 do in these assays?
LANA-nucl inh: -2.9*

What do the screens show for `CN1CCN(c2ccc(N)cc2)CC1`?
BasE inh: 0

What do the screens show for `N#Cc1c(/N=C/c2ccc(O)cc2O)sc2c1C1CCN2CC1`?
LANA-nucl inh: -3.9*; BasE inh: 17

What do the screens show for `NCCN1CCN(Cc2ccccc2)CC1`?
BasE inh: 3

Results for CC[C@@]1(O)C[C@H](O[C@H]2C[C@H](N(C)C)[C@H](O)[C@H](C)O2)c2c(cc3c(c2O)C(=O)c2c(O)cccc2C3=O)[C@H]1C(=O)OC ?
LANA-nucl inh: 2.2; BasE inh: -2

What do the screens show for `CN1CCc2c(C#N)c(N)n(N)c(=S)c2C1`?
LANA-nucl inh: -3.8*; BasE inh: 42

What do the screens show for `NCCC(O)C(=O)NC1CC(N)C(OC2OC(CN)C(O)[C@H](O)[C@@H]2N)[C@H](OC2O[C@H](CO)[C@@H](O)[C@@H]2O)[C@@H]1O` (some centres not stated)?
LANA-nucl inh: 1.7; BasE inh: -5

What do the screens show for `Cc1ccc(C=C(C#N)C#N)o1`?
LANA-nucl inh: -0.56; BasE inh: 4

What do the screens show for `CN1CCc2cc3c(c4c2C1Cc1ccccc1-4)OCO3` (configuration not stated)?
LANA-nucl inh: -3.2*; BasE inh: 22

What do the screens show for `O=S(=O)(c1ccc(O)cc1)c1ccc(O)cc1`?
BasE inh: 66*

How did CC(C)c1ccc(O)cc1 do in these assays?
BasE inh: 10

Results for CC[C@@]1(O)C[C@H](O[C@H]2C[C@H](N(C)C)[C@H](O)[C@H](C)O2)c2c(cc3c(c2O)C(=O)c2c(O)ccc(O)c2C3=O)[C@H]1C(=O)OC ?
LANA-nucl inh: -2.8*; BasE inh: 5

What do the screens show for `N=C1C(c2ccccc2)=C(O)CN1Cc1ccccc1`?
LANA-nucl inh: -0.44; BasE inh: -1

How did CC1(O)C[C@@]23C[C@@H](O)[C@@]4(O)[C@@H](C[C@H](O)C4(C)C)[C@](C)(O)[C@@H]2CCC1[C@H]3O (some centres not stated) do in these assays?
BasE inh: 2

How did Cc1ccc(N=P(N(C)C)(N(C)C)C(C)(C)C)c(C)c1 do in these assays?
BasE inh: 1

Results for CN1CCc2c(C#N)c(Cl)nc(NCc3ccccc3)c2C1 ?
LANA-nucl inh: 0.063; BasE inh: 2

What do the screens show for `N#CC(C#N)=Cc1ccc(-c2ccccc2)o1`?
LANA-nucl inh: -4.7*; BasE inh: -26

What do the screens show for `N=c1sccn1Cc1ccccc1`?
BasE inh: 0

Assay outcomes: PubChem BioAssay, ICCB-Longwood Screening Facility, Harvard Medical School
